{"source": "paper PMC5034689", "about": "(Molecular Metabolism, 2016)", "key": {"3T3L1 adipocytes": {"system": "3T3L1 adipocytes", "experiment": "Glycerol assay for lipolysis in adipocytes", "format": "cell-based", "conditions": "TNP 1 μM, isoproterenol 10 μM", "outline": "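3T3-L1 preadipocytes were differentiated for 7 days. Adipocytes were pretreated 4 h with DMSO or 1 μM test compound in DMEM with 0.5% fatty-acid-free BSA. Medium was then replaced, with or without isoproterenol (10 μM), and compound was kept on throughout. Glycerol released into the medium was measured with a commercial kit.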"}, "DIO mice [1]": {"system": "DIO mice", "experiment": "Single dose of TNP in DIO mice", "format": "in vivo", "outline": "(§1)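 Chow-fed lean or DIO mice (n = 4/group) received one 20 mg/kg injection, were fasted 5 h, then given GTT (glucose 2 g/kg i.p., tail-vein glucometer from time 0). Mice were then sacrificed for tissues and cardiac-puncture serum. Insulin was measured by ultra-sensitive ELISA and TAG by a metabolic core. Akt S473 was immunoblotted (T308 also in IWAT), with densitometry n = 3.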"}, "PP-IP5K": {"system": "PP-IP5K", "conditions": "cited from earlier work"}, "IP6Ks": {"system": "IP6Ks", "conditions": "cited from earlier work"}, "IP6K1-KO mice": {"system": "IP6K1-KO mice", "experiment": "Long-term TNP for reversal of DIO in IP6K1-KO mice", "format": "in vivo", "outline": "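Inbred IP6K1-KO mice (seventh generation) and WT littermates, n = 4/group, received HFD for 8 weeks, then daily injections (10 mg/kg) with continued HFD for 10 weeks. GTT was done at week 5: 5 h fast, glucose 2 g/kg i.p., tail-vein glucometer readings including time 0. After 10 weeks, fat, lean and fluid masses were measured by LF-NMR, and mice were sacrificed after a 5 h fast.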"}, "[2]": {"experiment": "Hepatic microsomal stability, human", "format": "in vitro ADME", "conditions": "liver microsomes, pH 7.4", "outline": "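Test compound (1 μM) was incubated with liver microsomes (1 mg/ml) and 1 mM NADPH in 100 mM potassium phosphate, pH 7.4. Aliquots were taken at 0, 5, 10, 20, 40 and 60 min and analysed by LC-MS/MS. Loss of parent was expressed as half-life.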"}, "71 unrelated kinases": {"system": "71 unrelated kinases", "conditions": "cited from earlier work"}, "cortical neurons": {"system": "cortical neurons", "conditions": "cited from earlier work"}, "CYP2C9": {"target": "CYP2C9 (Homo sapiens, UniProt P11712)", "sequence (P11712 whole entry)": "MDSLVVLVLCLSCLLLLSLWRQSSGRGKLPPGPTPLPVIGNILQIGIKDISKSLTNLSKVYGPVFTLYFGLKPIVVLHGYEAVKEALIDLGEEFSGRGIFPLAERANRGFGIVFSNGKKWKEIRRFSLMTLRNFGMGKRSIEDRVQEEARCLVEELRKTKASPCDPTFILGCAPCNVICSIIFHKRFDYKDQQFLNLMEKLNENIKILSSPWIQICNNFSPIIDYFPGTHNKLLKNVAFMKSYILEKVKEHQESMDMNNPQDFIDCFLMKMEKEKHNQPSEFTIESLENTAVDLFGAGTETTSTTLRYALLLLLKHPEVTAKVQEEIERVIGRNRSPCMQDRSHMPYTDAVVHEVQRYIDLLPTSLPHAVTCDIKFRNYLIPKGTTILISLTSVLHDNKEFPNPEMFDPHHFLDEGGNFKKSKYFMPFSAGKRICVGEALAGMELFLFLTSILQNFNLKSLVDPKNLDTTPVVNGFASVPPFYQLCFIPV", "experiment": "CYP450 inhibition in human hepatic microsomes, CYP2C9", "format": "in vitro ADME", "conditions": "liver microsomes, probe tolbutamide (hydroxylation to hydroxytolbutamide)"}, "[3]": {"experiment": "Plasma protein binding, equilibrium dialysis, human", "format": "in vitro ADME", "outline": "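Binding was measured by rapid equilibrium dialysis in triplicate, starting at 1 μM drug in the plasma chamber against PBS. Plates were shaken 6 h at 37 °C. Samples were matrix-matched to 1:1 plasma:PBS and quantified by LC-MS/MS. Fraction bound = ([plasma] − [PBS])/[plasma].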"}, "[4]": {"experiment": "Plasma and tissue availability after a single intraperitoneal TNP injection", "format": "in vivo, mice", "outline": "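Chow-fed mice received a single i.p. injection (20 mg/kg) in DMSO:Tween 80:water (1:1:8). Plasma levels were followed 1–6 h after dosing. Liver, skeletal muscle, white and brown adipose tissue and brain were collected 6 h after dosing to measure tissue concentrations.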"}, "CYP2D6": {"target": "CYP2D6 (Homo sapiens, UniProt P10635)", "sequence (P10635 whole entry)": "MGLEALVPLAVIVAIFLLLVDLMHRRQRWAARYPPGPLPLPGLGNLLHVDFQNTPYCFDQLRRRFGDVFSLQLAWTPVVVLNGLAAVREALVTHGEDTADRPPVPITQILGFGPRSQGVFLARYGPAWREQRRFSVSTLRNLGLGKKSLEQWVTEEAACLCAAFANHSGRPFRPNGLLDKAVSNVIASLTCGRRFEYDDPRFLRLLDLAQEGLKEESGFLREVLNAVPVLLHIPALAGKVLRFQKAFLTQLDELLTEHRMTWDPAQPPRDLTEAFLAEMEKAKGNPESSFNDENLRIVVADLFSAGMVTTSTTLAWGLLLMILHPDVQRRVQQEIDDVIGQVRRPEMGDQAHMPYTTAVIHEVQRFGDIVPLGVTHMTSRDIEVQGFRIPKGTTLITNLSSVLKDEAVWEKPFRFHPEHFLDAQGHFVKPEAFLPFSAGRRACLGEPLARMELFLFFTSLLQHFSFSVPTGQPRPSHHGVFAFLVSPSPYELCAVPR", "experiment": "CYP450 inhibition in human hepatic microsomes, CYP2D6", "format": "in vitro ADME", "conditions": "liver microsomes, probe bufuralol (hydroxylation to 4′-hydroxybufuralol)"}, "lean/CD-fed mice": {"system": "lean/CD-fed mice", "experiment": "Single dose of TNP in chow", "format": "in vivo", "conditions": "single dose 20 mg/kg BW", "outline": "as §1"}, "DIO mice [5]": {"system": "DIO mice", "experiment": "Long-term TNP treatment of DIO mice at thermoneutral temperature", "format": "in vivo", "outline": "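Following the initial phase, vehicle or test compound was injected for another 8 weeks, n = 6/group. Body weight was recorded weekly. ITT was done at week 4: 5 h fast, human insulin 0.75 U/kg i.p., tail-vein glucometer. At 8 weeks, mice were sacrificed after a 5 h fast. Cardiac-puncture serum was assayed for cholesterol and HDL by a metabolic core.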"}, "Recombinant human IP6K1": {"target": "Recombinant human IP6K1 (Homo sapiens, UniProt Q92551)", "sequence (Q92551 whole entry)": "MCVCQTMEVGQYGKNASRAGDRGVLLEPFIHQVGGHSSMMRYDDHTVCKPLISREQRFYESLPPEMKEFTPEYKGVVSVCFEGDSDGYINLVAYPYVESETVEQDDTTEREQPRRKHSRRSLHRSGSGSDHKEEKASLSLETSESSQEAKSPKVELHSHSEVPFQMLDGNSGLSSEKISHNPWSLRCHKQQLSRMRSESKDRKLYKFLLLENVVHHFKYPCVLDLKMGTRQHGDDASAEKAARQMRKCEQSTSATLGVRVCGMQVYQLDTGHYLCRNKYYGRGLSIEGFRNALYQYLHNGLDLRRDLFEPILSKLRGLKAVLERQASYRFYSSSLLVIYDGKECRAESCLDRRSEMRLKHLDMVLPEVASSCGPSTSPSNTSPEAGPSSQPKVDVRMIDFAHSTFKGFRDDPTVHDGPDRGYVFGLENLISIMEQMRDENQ", "experiment": "IP6K1 activity assay in vitro, SDS-PAGE assay", "format": "biochemical", "conditions": "TNP 1 μM", "outline": "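Recombinant human IP6K1 (100 ng, purified from E. coli) was incubated in 20 mM Tris pH 7.4 with 5 mM MgCl2, 5 nmol IP6, 1 mM ATP and 1 mM DTT. DMSO or 1 μM test compound was added. IP6 conversion to 5-IP7 was resolved and read by SDS-PAGE.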"}, "[6]": {"system": "human promyelocytic leukemia (HL60) cells", "conditions": "cited from earlier work"}, "chow-fed male mice": {"system": "chow-fed male mice", "experiment": "Long-term TNP treatment on fertility of chow-fed male mice", "format": "in vivo", "conditions": "10 mg/kg BW daily for 15 weeks, chow-fed WT", "outline": "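Six-week-old chow-fed male mice were injected daily with 10 mg/kg test compound for 4 weeks. They were then used for breeding while injections continued another 11 weeks (15 weeks total). Each male took part in 4 rounds of harem breeding, the last after 14 weeks of treatment.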"}, "IP3-3K": {"system": "IP3-3K", "conditions": "PC12 cells, enhances neurite outgrowth; cited from earlier work"}, "HFD-fed mice": {"system": "HFD-fed mice", "experiment": "Long-term TNP for protection against DIO", "format": "in vivo, C57BL6 mice", "outline": "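Male C57BL6 mice, chow-fed to 2 months of age, started HFD together with daily injections (10 mg/kg; vehicle DMSO:Tween 80:water 1:1:8) for 10 weeks, n = 6/group, 23 °C. Body weight was recorded weekly. In week 5, CLAMS ran 36 h acclimatization then 48 h of VO2, VCO2 and locomotor recording. RER = VCO2/VO2, and EE was normalized to lean mass. Week-7 food intake was measured by BioDAQ (2 days acclimatization, 4 days recorded).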"}, "[7]": {"conditions": "10 mg/kg BW daily, 5th week, CLAMS"}}, "data": [{"molecule": "O=[N+]([O-])c1ccc(CNc2nc(NCc3cccc(C(F)(F)F)c3)nc3[nH]cnc23)cc1", "note": "[TNP, N6-(4-nitrobenzyl)-N2-(3-(trifluoromethyl)benzyl)-9H-purine-2,6-diamine]", "values": [{"measurement": "Basal or isoproterenol induced lipolysis (glycerol release)", "setting": "3T3L1 adipocytes", "value": "does not influence"}, {"measurement": "Blood glucose level", "setting": "DIO mice [1]; single dose 20 mg/kg BW", "value": "significantly reduces"}, {"measurement": "Glucose tolerance (GTT)", "setting": "DIO mice [1]; single dose 20 mg/kg BW", "value": "significantly improves"}, {"measurement": "HFD induced increase in serum insulin", "setting": "DIO mice [1]; single dose 20 mg/kg BW", "value": "slightly reduces"}, {"measurement": "Serum TAG level", "setting": "DIO mice [1]; single dose 20 mg/kg BW", "value": "does not influence"}, {"measurement": "Serum cholesterol, HDL, and LDL levels", "setting": "DIO mice [1]; single dose 20 mg/kg BW", "value": "slightly reduces"}, {"measurement": "Increase in Akt S473 phosphorylation in IWAT, soleus muscle and liver", "setting": "DIO mice [1]; single injection 20 mg/kg BW, phospho S473/total Akt, ImageJ", "value": "2–3 fold"}, {"measurement": "Effect on the 1-IP7 generating enzyme PP-IP5K", "setting": "PP-IP5K", "value": "does not influence"}, {"measurement": "Potency on IP6Ks over IP3-3K", "setting": "IP6Ks", "value": 70, "unit": "fold"}, {"measurement": "TNP mediated weight loss", "setting": "IP6K1-KO mice; 10 mg/kg BW daily, 10 weeks", "value": "resistant to Rev-TNP mediated weight loss"}, {"measurement": "Total fat, lean, and fluid masses", "setting": "IP6K1-KO mice; 10 mg/kg BW daily, 10 weeks", "value": "unaltered"}, {"measurement": "Body weight", "setting": "IP6K1-KO mice; 10 mg/kg BW daily, after 10-week of treatment", "value": "~33", "unit": "g"}, {"measurement": "Glucose disposal (GTT)", "setting": "IP6K1-KO mice; after 5 weeks of TNP treatment", "value": "not altered"}, {"measurement": "half-life at 1 μM", "setting": "[2]", "value": 0.533, "unit": "h"}, {"measurement": "Effect on 71 unrelated kinases", "setting": "71 unrelated kinases", "value": "does not influence"}, {"measurement": "Cytosolic Zn2+ levels", "setting": "cortical neurons", "value": "slightly elevates"}, {"measurement": "inhibition at 10 μM", "setting": "CYP2C9", "value": 92, "unit": "%"}, {"measurement": "fraction unbound at 6 h, 1 μM", "setting": "[3]", "value": 0.083}, {"measurement": "Crossing of the BBB", "setting": "[4]; mice", "value": "does not efficiently cross the BBB"}, {"measurement": "half-life", "setting": "[4]; mouse, plasma, ip, 20 mg/kg", "value": "~6", "unit": "h"}, {"measurement": "TNP concentration in plasma", "setting": "[4]; single dose 20 mg/kg i.p., chow fed mice, 1–6 h post-treatment", "value": "5 to 10", "unit": "µM"}, {"measurement": "inhibition at 10 μM", "setting": "CYP2D6", "value": 76, "unit": "%"}, {"measurement": "Akt phosphorylation at S473 in liver and EWAT", "setting": "lean/CD-fed mice", "value": "does not alter"}, {"measurement": "Glucose disposal (GTT)", "setting": "lean/CD-fed mice", "value": "does not influence"}, {"measurement": "Glucose disposal following exogenous insulin treatment (ITT)", "setting": "DIO mice [5]; 30 °C, after 4-weeks of TNP injection", "value": "significantly improved"}, {"measurement": "Average decrease in body weight", "setting": "DIO mice [5]; 30 °C, after 8-weeks of injection", "value": "~0.7", "unit": "g"}, {"measurement": "Serum levels of total cholesterol and HDL", "setting": "DIO mice [5]; thermoneutral temperature", "value": "unaltered at thermoneutral temperature"}, {"measurement": "IP6K1 activity", "setting": "Recombinant human IP6K1", "value": "inhibits IP6K1 activity"}, {"measurement": "Ca2+ levels", "setting": "[6]", "value": "slightly elevates"}, {"measurement": "Sterility of males", "setting": "chow-fed male mice", "value": "do not display sterility"}, {"measurement": "Concentrations at which TNP inhibits IP3-3K", "setting": "IP3-3K", "value": "20 to 40", "unit": "µM"}, {"measurement": "Lean mass", "setting": "HFD-fed mice; 10 mg/kg BW daily", "value": "unaltered"}, {"measurement": "Average RER", "setting": "HFD-fed mice; [7]", "value": "unaltered"}, {"measurement": "Average activity", "setting": "HFD-fed mice; [7]", "value": "unaltered"}, {"measurement": "Energy expenditure (EE)", "setting": "HFD-fed mice; [7]", "value": "higher EE especially during nighttime"}, {"measurement": "VO2 consumption", "setting": "HFD-fed mice; [7]", "value": "higher VO2 consumption"}, {"measurement": "Daily energy intake", "setting": "HFD-fed mice; 10 mg/kg BW daily, 7th week, vs vehicle", "value": "similar"}, {"measurement": "Glucose disposal following glucose (GTT) and insulin injections (ITT)", "setting": "HFD-fed mice; 10 mg/kg BW daily, 8th and 9th week", "value": "efficient glucose disposals"}, {"measurement": "Body weight gain", "setting": "HFD-fed mice; 10 mg/kg BW daily, after 10 weeks (injection stopped)", "value": 2.9, "unit": "g"}, {"measurement": "Body weight", "setting": "HFD-fed mice; 10 mg/kg BW daily, after 10 weeks of HFD and TNP", "value": 27.8, "unit": "g"}, {"measurement": "Glucose disposal following glucose injection (GTT)", "setting": "HFD-fed mice; 2 weeks after TNP withdrawal", "value": "efficient glucose disposal"}, {"measurement": "Body weight gain", "setting": "HFD-fed mice; 18-week, eight weeks after TNP withdrawal", "value": 19.3, "unit": "g"}, {"measurement": "Body weight", "setting": "HFD-fed mice; 18-week, eight weeks after TNP withdrawal, HFD continued", "value": 44.3, "unit": "g"}, {"measurement": "Glucose tolerance (GTT)", "setting": "HFD-fed mice; four weeks after TNP withdrawal", "value": "become glucose intolerant"}, {"measurement": "Body weight", "setting": "HFD-fed mice; onset of the experiment (before treatment)", "value": 24.9, "unit": "g"}, {"measurement": "Weight gain during the withdrawal period", "setting": "HFD-fed mice; weeks 10 to 18, TNP-withdrawn mice", "value": 16.4, "unit": "g"}]}]}
